Runt-CBFb FRET – inhibitors of RUNX1 Runt–CBFb binding, primary screen, biochemical, FRET, Cerulean-Runt, Venus-CBFb, uHTS. inhibition, % at 20 µM. 220,000 compounds, 0.46% hits. Runt-related transcription factor 1 (Homo sapiens) + Core-binding factor subunit beta …. Cerulean-Runt/Venus-CBFb FRET ratio 530/480, 1 h;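 active = inhibition over about 50% at 20 µM in the single-dose screen, limit read from the data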;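 also: 0% = DMSO wells and 100% = excess unlabeled CBFb competitor control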
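Buffer or medium: Tris pH 7.5 buffer with BSA. Assay system: Cerulean-labeled Runt domain protein. Amount: each fluorescent fusion protein 100 nM. Read-out basis: loss of energy transfer signal. Incubation: 1 h compound exposure, room temperature. Probe or stimulus: Venus-CBFb binding partner, 100 nM. Detection: FRET, excitation 422 nm, emission at 530 and 480 nm.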
Hck-Nef inh – inhibitors of Nef-activated human Hck kinase, primary screen, biochemical, Z-Lyte FRET, 384-well, Hck-YEEI | 220,000 compounds, 0.68% hits | AID 463187, 2010 | Recombinant Hck-YEEI plus Nef, Z-Lyte FRET kinase assay | inhibition, % at 20 µM;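 active = Hck-Nef kinase inhibition above about 50%, limit read from the data; inactive = inhibition below that limit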;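 also: 0% = DMSO with Hck plus Nef and 100% = Hck alone without Nef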
RanGTP-Imp inh – inhibitors of RanGTP-importin-beta interaction, primary screen, biochemical, FRET, CFP-Ran, YFP-importin-beta, homogeneous; 300,000 compounds, 1.1% hits; Ran GTPase (GTP-bound) - importin-beta complex; inhibition, % (no concentration beside the values); cell-free CFP-Ran/YFP-importin-beta FRET ratio;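 active = more than half of the replicate wells show a fall in the fluorescence ratio signal beyond about 16%, limit read from the data, passing the limit was not always enough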;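 also: 0% = DMSO wells and 100% = Ran loaded with GDP instead of GTP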
Runt-SMMHC FRET – inhibitors of RUNX1 Runt–CBFb-SMMHC binding, primary screen, biochemical, FRET, Cerulean-Runt, Venus-CBFb-SMMHC, uHTS. inhibition, % at 20 µM. 220,000 compounds, 0.74% hits. AID 1434, 2008. Runt-related transcription factor 1 (Homo sapiens) + Core-binding factor subunit beta …. Cerulean-Runt/Venus-CBFb-SMMHC FRET ratio 530/480, 1 h;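 active = mean inhibition across duplicate retests at 20 µM reaching about 50%, limit read from the data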;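 also: 0% = DMSO wells and 100% = wells with excess untagged CBFb-SMMHC; inhibitors lower the FRET ratio by blocking Runt binding to CBFb-SMMHC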
Hck Nef conf – retest of Hck:Nef kinase inhibitor hits, confirmation, biochemical, Z-Lyte FRET, 384-well, p-Tyr peptide counterscreen; 1,300 compounds, 28% hits; Recombinant Hck-YEEI:Nef, Z-Lyte FRET kinase assay; shares compounds with Hck-Nef inh; calls only at 10 µM;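 active = average inhibition of at least 50%, with Z-scores no higher than 3 in both the phospho-tyrosine peptide and fluorescence counterscreens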
* hit, by the source's call. Most compounds without a hit are left out; they make up all but 1.9% or so of the library.

What do the screens show for `COc1ccc(-c2noc(CSc3nc(-c4ccccc4)cc(=O)[nH]3)n2)cc1OC`?
Runt-CBFb FRET: -2.9; Hck-Nef inh: 54.1*; RanGTP-Imp inh: 0.4; Runt-SMMHC FRET: -0.1; Hck Nef conf: inactive

Results for C=CCN=c1scc(-c2ccco2)n1/N=C/c1ccc(O)c(O)c1O ?
Runt-CBFb FRET: 47.0; Hck-Nef inh: 56.0*; RanGTP-Imp inh: 4.5; Runt-SMMHC FRET: 35.3; Hck Nef conf: inactive

How did O=C(O)c1cc2ccc3ccccc3c2oc1=O do in these assays?
Runt-CBFb FRET: 27.7; Hck-Nef inh: 8.9; RanGTP-Imp inh: inconclusive; Runt-SMMHC FRET: 96.9*

How did Cc1cccc(-n2cnc(C(=O)N/N=C\c3ccc(Br)cc3)c2)n1 do in these assays?
Runt-CBFb FRET: -1.0; Hck-Nef inh: 80.0*; RanGTP-Imp inh: -1.7; Runt-SMMHC FRET: 1.3; Hck Nef conf: inactive

What do the screens show for `O=C1CSC(=Nc2cccc(Cl)c2Cl)N1`?
RanGTP-Imp inh: 8.2

How did C=CCNC(=O)/C(C#N)=C\c1cc(Cl)c(OCC)c(OC)c1 do in these assays?
Runt-CBFb FRET: -0.2; Hck-Nef inh: 3.0; RanGTP-Imp inh: 0.5; Runt-SMMHC FRET: 2.6

How did COc1cc(-c2nc(-c3ccc(NC(=O)c4ccc5c(c4)OCO5)cc3)no2)cc(OC)c1OC do in these assays?
Runt-CBFb FRET: -1.1; Hck-Nef inh: 83.8*; RanGTP-Imp inh: 6.0; Runt-SMMHC FRET: -1.1; Hck Nef conf: active

Results for O=C(Nc1ccc(Br)cc1)Nc1ccccc1Cl ?
Runt-CBFb FRET: 0.7; Hck-Nef inh: 13.5; RanGTP-Imp inh: 1.2; Runt-SMMHC FRET: -1.3

Results for CCOc1cc(/C=N/NC(=O)c2ccc(-c3csc(Nc4ccc(C)cc4)n3)cc2)ccc1OCC(=O)O ?
Runt-CBFb FRET: 24.4; Hck-Nef inh: 51.6*; Runt-SMMHC FRET: 13.3; Hck Nef conf: inactive

How did COc1ccc(CNC(=O)CCNS(=O)(=O)c2cccc3nsnc23)cc1 do in these assays?
Runt-CBFb FRET: -0.5; Hck-Nef inh: 153.6*; RanGTP-Imp inh: -2.3; Runt-SMMHC FRET: -4.2; Hck Nef conf: inactive

How did CCn1c(=O)n(CC)c2cc(N3CCCC3)c(NC(=O)c3cc(Cl)ccc3OC)cc21 do in these assays?
RanGTP-Imp inh: 1.1

What do the screens show for `Cc1ccc2cc(CCNC(=O)C3CCCCC3)c(=O)[nH]c2c1C`?
RanGTP-Imp inh: 4.2

What do the screens show for `O=C(Cn1nnc(-c2ccc(NC(=O)c3ccccc3F)cc2)n1)NCc1ccc(F)cc1`?
Runt-CBFb FRET: 2.7; Hck-Nef inh: 61.1*; RanGTP-Imp inh: 3.2; Runt-SMMHC FRET: -2.9; Hck Nef conf: inactive

How did CCCSc1nc(C)c2cc(C)cc(C)c2n1 do in these assays?
Runt-CBFb FRET: 1.5; Hck-Nef inh: -1.4; RanGTP-Imp inh: -3.7; Runt-SMMHC FRET: -2.0

Results for COc1cc(C(=O)Nc2ccc(N3CCN(C(=O)c4ccc(C)cc4)CC3)cc2)cc(OC)c1OC ?
RanGTP-Imp inh: 8.2

Results for NC(=S)N/N=C/c1coc2ccc(Br)cc2c1=O ?
Runt-CBFb FRET: 2.9; Hck-Nef inh: 73.3*; RanGTP-Imp inh: -0.4; Runt-SMMHC FRET: 0.5; Hck Nef conf: active

What do the screens show for `COc1cc(CN2CCN(CCc3ccccc3)C(CCO)C2)cc(OC)c1` (stereo unspecified)?
Runt-CBFb FRET: -1.0; Hck-Nef inh: 6.5; RanGTP-Imp inh: 1.3; Runt-SMMHC FRET: 3.8

What do the screens show for `Cc1cccn2c(=O)c3cc(C(=O)NCc4ccco4)c(=N)n(CCOCCO)c3nc12`?
Hck-Nef inh: 74.7*; RanGTP-Imp inh: 154.7*; Hck Nef conf: inactive

Results for OC1CCN(c2cc(-c3ccccc3)nc3cc(-c4ccc(F)cc4)nn23)CC1 ?
Runt-CBFb FRET: 2.0; Hck-Nef inh: 20.6; RanGTP-Imp inh: 2.9; Runt-SMMHC FRET: 8.0

Screening data from PubChem.
